Results reported in ChEMBL document CHEMBL2069204, “N-1-Alkyl-2-oxo-2-aryl amides as novel antagonists of the TRPA1 receptor” (Bioorg Med Chem Lett, 2012).
Values after ≈ are worked out from the molar mass of the structure shown. Active and inactive are the calls of the source. No cut-off for these calls is given here.

Legend:
[1] = biological target: T1, Transient receptor potential cation channel subfamily A member 1 (Homo sapiens, UniProt O75762); experiment: Antagonist activity at human TRPA1 expressed in HEK293 cells assessed as inhibition of Ca2+-induced intracellular calcium flux by FLIPR assay; type: functional, cell-based
In short: (§1)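 Fluorescence-based TRPA1 antagonist assay with the agonist as the stimulus: Ca2+ for line 1 and Zn2+ for line 2. Results are reported as pIC50. Compounds with pIC50 > 5 were checked by automated electrophysiology on IonWorks to exclude autofluorescence artefacts. The IC50s from the two agonist formats were pooled and treated as one data set.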

[2] = biological target: T1, Transient receptor potential cation channel subfamily A member 1; experiment: Antagonist activity at human TRPA1 expressed in HEK293 cells assessed as inhibition of Zn2+-induced intracellular calcium flux by FLIPR assay; type: functional, cell-based; in short: as §1
[3] = Solubility of the compound in phosphate buffer at pH 7.4 by dried DMSO method; type: physicochemical
In short: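 Measured by the 'dried DMSO' method in phosphate buffer at pH 7.4. Results are binned as low (<1–5 μM), medium (5–25 μM) or good (>25 μM).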

[4] = Metabolic stability in human microsomes assessed as glutathione adduct formation

T1 sequence (O75762 whole entry): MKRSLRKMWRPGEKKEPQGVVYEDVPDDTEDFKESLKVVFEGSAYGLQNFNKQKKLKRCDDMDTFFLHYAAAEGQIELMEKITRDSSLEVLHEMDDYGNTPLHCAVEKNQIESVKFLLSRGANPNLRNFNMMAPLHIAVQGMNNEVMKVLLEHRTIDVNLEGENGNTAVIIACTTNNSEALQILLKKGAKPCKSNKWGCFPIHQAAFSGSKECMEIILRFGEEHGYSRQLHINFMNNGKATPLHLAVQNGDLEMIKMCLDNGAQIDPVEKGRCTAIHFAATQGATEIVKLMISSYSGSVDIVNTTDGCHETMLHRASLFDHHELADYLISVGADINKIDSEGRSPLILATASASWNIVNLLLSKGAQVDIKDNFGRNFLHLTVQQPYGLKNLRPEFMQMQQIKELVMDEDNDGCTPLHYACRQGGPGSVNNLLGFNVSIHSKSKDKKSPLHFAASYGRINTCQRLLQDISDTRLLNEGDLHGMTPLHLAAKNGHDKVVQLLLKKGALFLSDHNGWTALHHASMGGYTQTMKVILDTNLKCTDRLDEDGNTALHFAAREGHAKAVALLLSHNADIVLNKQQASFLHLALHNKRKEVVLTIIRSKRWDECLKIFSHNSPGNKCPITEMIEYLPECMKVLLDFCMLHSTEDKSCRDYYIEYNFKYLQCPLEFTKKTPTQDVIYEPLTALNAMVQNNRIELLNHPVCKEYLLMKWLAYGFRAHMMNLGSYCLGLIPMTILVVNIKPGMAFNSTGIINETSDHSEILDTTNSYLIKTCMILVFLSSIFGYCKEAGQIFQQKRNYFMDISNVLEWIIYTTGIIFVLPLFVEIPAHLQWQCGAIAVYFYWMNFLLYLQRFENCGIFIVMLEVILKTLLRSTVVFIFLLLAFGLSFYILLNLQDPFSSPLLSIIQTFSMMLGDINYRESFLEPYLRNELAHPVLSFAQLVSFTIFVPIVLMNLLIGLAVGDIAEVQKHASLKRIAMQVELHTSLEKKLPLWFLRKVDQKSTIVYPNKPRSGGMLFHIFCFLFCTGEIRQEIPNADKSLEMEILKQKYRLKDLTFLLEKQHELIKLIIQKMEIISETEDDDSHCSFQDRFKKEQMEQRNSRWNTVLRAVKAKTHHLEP

Row | IC50 [1] [µM] | IC50 [2] [µM] | Structure (SMILES) | further results
1 | 2 | 1 | CCCCCCCCCC(=O)NC(C(=O)c1ccc(C#N)cc1)C(C)C (stereo unspecified) | –
2 | – | – | C=CCN(CC=C)c1ccc(C(=O)C(NC(=O)c2ccccc2)C(C)C)cc1 (racemic) | pIC50 [1]: inactive; pIC50 [2]: < 4.5
3 | – | – | CC(C)C(NC(=O)c1ccccc1)C(=O)c1ccc(N)cc1 (racemic) | pIC50 [1]: inactive; pIC50 [2]: inactive
4 | – | – | CC(C)C(NC(=O)c1ccccc1)C(=O)c1ccc(S(C)(=O)=O)cc1 (racemic) | pIC50 [1]: inactive; pIC50 [2]: inactive
5 | – | 0.2 | Cc1noc(C(C)C)c1C(=O)NC(C(=O)c1ccc(C#N)c(F)c1)C(C)(C)C (stereo unspecified) | solubility kinetic [3]: 80 µM (≈ 30.8 µg/mL)
6 | – | – | CC(C)C(NC(=O)c1ccccc1)C(=O)c1ccc(Cl)cc1 (single isomer, unassigned; isomer 2) | pIC50 [1]: inactive; pIC50 [2]: inactive
7 | – | – | O=C(NC1(C(=O)c2ccc(Cl)cc2)CCC1)c1ccccc1 | pIC50 [1]: inactive; pIC50 [2]: inactive
8 | 7.94 | 3.98 | Cc1noc(-c2ccccc2)c1C(=O)NC(C(=O)c1ccc(C#N)cc1)C(C)C (stereo unspecified) | –
9 | 1 | 0.501 | CC(C)C(NC(=O)c1cnoc1C(C)(C)C)C(=O)c1ccc(C#N)cc1 (stereo unspecified) | –
10 | – | – | CC(C)C(NC(=O)c1ccccc1)C(=O)c1cccc(Cl)c1 (racemic) | pIC50 [1]: inactive; pIC50 [2]: < 4.5
11 | – | – | CCCC(NC(=O)c1ccccc1)C(=O)c1ccc(Cl)cc1 (stereo unspecified) | pIC50 [1]: inactive; pIC50 [2]: inactive
12 | 1 | 0.398 | CC(C)(C)C(NC(=O)c1ccccc1)C(=O)c1ccc(Cl)cc1 (stereo unspecified) | –
13 | 3.98 | – | CC(C)C(NC(=O)c1ccccc1)C(=O)c1ccc(Cl)c(Cl)c1 (racemic) | –
14 | 1 | 0.794 | CC(C)C(NC(=O)OC(C)(C)C)C(=O)c1ccc(Cl)cc1 (stereo unspecified) | –
15 | 5.01 | 7.94 | CC(C)C(NC(=O)c1ccccc1)C(=O)c1ccc(F)cc1 (racemic) | –
16 | – | 0.398 | CC(C)C(NC(=O)c1cnn(C(C)(C)C)c1C(F)(F)F)C(=O)c1ccc2nonc2c1 (stereo unspecified) | –
17 | 3.16 | 3.98 | CC(C)C(NC(=O)c1ccc(Cl)cc1F)C(=O)c1ccc(C#N)cc1 (stereo unspecified) | –
18 | 6.31 | 2.51 | CC(C)C(NC(=O)OC(C)(C)C)C(=O)c1ccc(C#N)cc1 (stereo unspecified) | –
19 | 2 | 2.51 | CC(C)C(NC(=O)NC(C)(C)C)C(=O)c1ccc(Cl)cc1 (stereo unspecified) | –
20 | 0.316 | 0.251 | CC(C)C(NC(=O)c1ccccc1)C(=O)c1ccc([N+](=O)[O-])cc1 (racemic) | –
21 | 1.26 | 2 | CC(C)C(NC(=O)OC(C)(C)C)C(=O)c1ccc(C#N)c(F)c1 (stereo unspecified) | –
22 | – | 2 | CC(C)C(NC(=O)c1cc(Cl)ccc1F)C(=O)c1ccc(C#N)cc1 (stereo unspecified) | pIC50 [1]: inactive
23 | – | – | CC(C)C(NC(=O)Nc1ccc(F)cc1)C(=O)c1ccc(C#N)cc1 (stereo unspecified) | pIC50 [1]: inactive; pIC50 [2]: inactive

Row | IC50 [1] [µM] | IC50 [2] [µM] | Structure (SMILES) | further results
24 | 1.58 | 2 | Cc1noc(C(C)C)c1C(=O)NC(C(=O)c1ccc(C#N)cc1)C(C)C (stereo unspecified) | –
25 | 7.94 | 1.26 | CC(C)C(NC(=O)c1ccccc1)C(=O)c1ccc(Br)cc1 (racemic) | –
26 | 0.398 | – | CC(C)C(NC(=O)c1ccc(Cl)cc1)C(=O)c1ccc(C#N)cc1 (stereo unspecified) | –
27 | 2.51 | 1.26 | CC(C)C(NC(=O)c1ccccc1)C(=O)c1ccc(Cl)cc1 (racemic) | –
28 | – | 0.01 | CC(C)C(NC(=O)c1cc(Cl)ccc1C(F)(F)F)C(=O)c1ccc([N+](=O)[O-])cc1 (stereo unspecified) | solubility kinetic [3]: < 1 µM
29 | – | – | Cc1noc(C(C)C)c1C(=O)NC1C(=O)c2ccc(Cl)cc2CC1(C)C (stereo unspecified) | pIC50 [2]: inactive
30 | 5.01 | 2.51 | CC(C)C(NC(=O)c1ccc(Cl)cc1Cl)C(=O)c1ccc(C#N)cc1 (stereo unspecified) | –
31 | 0.398 | 0.316 | CC(C)C(NC(=O)c1cc(C(F)(F)F)ccc1Cl)C(=O)c1ccc(C#N)cc1 (stereo unspecified) | –
32 | – | – | O=C(CNC(=O)c1ccccc1)c1ccc(Cl)cc1 | pIC50 [1]: inactive; pIC50 [2]: inactive
33 | 12.6 | 6.31 | COc1ccc(C(=O)NC(C(=O)c2ccc(C#N)cc2)C(C)C)cc1 (stereo unspecified) | –
34 | 3.98 | 1.58 | CC(C)C(NC(=O)c1cc2ccccc2n1C)C(=O)c1ccc(C#N)cc1 (stereo unspecified) | –
35 | 3.16 | 5.01 | CC(C)C(NC(=O)c1ccccc1C(F)(F)F)C(=O)c1ccc(C#N)cc1 (stereo unspecified) | –
36 | 1 | 0.398 | CC(C)C(NC(=O)c1ccccc1)C(=O)c1ccc(Cl)cc1 (single isomer, unassigned; isomer 1) | –
37 | 3.98 | – | CC(C)C(NC(=O)c1ccccc1)C(=O)c1ccc(C#N)cc1 (racemic) | solubility kinetic [3]: 150 µM (≈ 46 µg/mL)
38 | 3.98 | – | CC(C)C(NC(=O)N(C)C(C)(C)C)C(=O)c1ccc(C#N)cc1 (stereo unspecified) | –
39 | 5.01 | 15.8 | CC(C)C(NC(=O)OC(C)(C)C)C(=O)c1ccc(Cl)cn1 (stereo unspecified) | –
40 | – | – | CC(C)C(NC(=O)c1ccccc1)C(=O)c1ccccc1 (racemic) | pIC50 [1]: inactive; pIC50 [2]: < 4.5
41 | – | – | CC(C)C(NC(=O)NCc1ccccc1)C(=O)c1ccc(C#N)cc1 (stereo unspecified) | pIC50 [1]: inactive; pIC50 [2]: inactive
42 | 3.16 | – | CC(C)C(C)(NC(=O)c1ccccc1)C(=O)c1ccc(Cl)cc1 (stereo unspecified) | pIC50 [2]: inactive
43 | 5.01 | 5.01 | CC(C)C(NC(=O)N1CCc2ccccc2C1)C(=O)c1ccc(C#N)cc1 (stereo unspecified) | Stability [4]: Unstable
44 | 2 | 2 | O=C(NC(C(=O)c1ccc(Cl)cc1)C1CC1)c1ccccc1 (stereo unspecified) | –
45 | 0.251 | 0.631 | CC(C)C(NC(=O)N(C)C(C)(C)C)C(=O)c1ccc(Cl)cc1 (stereo unspecified) | –
